Consider 20 compounds from ChEMBL document CHEMBL4622930, “Synthesis and biological evaluation of novel isothiazoloquinoline quinone analogues” (Bioorg Med Chem Lett, 2020).

The subject of data set [1] is A549. The data set can be described thus: Induction of ROS generation in human A549 cells at 2 uM measured after 24 hrs by DCFH-DA probe based flow cytometry (reference value: 4.92 %). It counts as functional.
Data set [2] relates to MCF-10A. In words: Cytotoxicity against human MCF10A cells assessed as reduction in cell viability measured after 48 hrs MTT assay. The data set is classed as cell-based. A digest of the protocol: (§1)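 Cells (MDA-MB-231, MCF-7, MCF-10A, HT-29, A549) exposed to compounds for 48 h, then viability read by MTT. IC50 is the concentration giving 50% inhibition of viability. Means ± SD of three independent experiments.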

In data set [3] the test system is MDA-MB-231. In words: Antiproliferative activity against human MDA-MB-231 cells assessed as reduction in cell viability measured after 48 hrs MTT assay. The data set is classed as functional, cell-based. The settings on record: MDA-MB-231, 48 h. A digest of the protocol: as §1
Data set [4] deals with HT-29. The data set can be described thus: Antiproliferative activity against human HT-29 cells assessed as reduction in cell viability measured after 48 hrs MTT assay. The data set is classed as functional, cell-based. The settings on record: HT-29, 48 h. The essentials:
as §1

In data set [5] the test system is A549. The data set can be described thus: Induction of apoptosis in human A549 cells assessed as late apoptotic cells at 2 uM measured after 24 hrs by annexinV-FITC/propidium iodide staining based flow cytometry (reference value: 3.70 %). The data set is classed as functional.
In data set [6] the test system is A549. The data set can be described thus: Antiproliferative activity against human A549 cells assessed as reduction in cell viability measured after 48 hrs MTT assay. Conditions: A549, 48 h. It counts as functional, cell-based. The essentials:
as §1

For data set [7], the system named is A549. The data set can be described thus: Induction of apoptosis in human A549 cells assessed as early apoptotic cells at 2 uM measured after 24 hrs by annexinV-FITC/propidium iodide staining based flow cytometry (reference value: 0.25 %). The data set is classed as functional.
Data set [8] deals with A549. In words: Induction of apoptosis in human A549 cells assessed as live cells at 2 uM measured after 24 hrs by annexinV-FITC/propidium iodide staining based flow cytometry (reference value: 95.5 %). The data set is classed as functional.
For data set [9], the system named is A549. In words: Induction of apoptosis in human A549 cells assessed as necrotic cells at 2 uM measured after 24 hrs by annexinV-FITC/propidium iodide staining based flow cytometry (reference value: 0.54 %). It counts as functional.
Data set [10] has as its target NAD(P)H dehydrogenase [quinone] 1 (Homo sapiens) (UniProt P15559). In words: Substrate activity at human NQO1 assessed as amount of NADH oxidation assessed per umol NQO1. The essentials:
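Quinones at 20 μM coincubated with NADH with and without human NQO1. Rate of NADH oxidation measured.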

For data set [11], the system named is MCF7. In words: Antiproliferative activity against human MCF7 cells assessed as reduction in cell viability measured after 48 hrs MTT assay. The data set is classed as functional, cell-based. Conditions: MCF7, 48 h. A digest of the protocol: as §1
The target of data set [12] is Signal transducer and activator of transcription 3 (Homo sapiens) (UniProt P40763). The data set can be described thus: Inhibition of STAT3 phosphorylation in human MDA-MB-231 cells measured after 2 hrs by Western blot analysis. It counts as cell-based. A digest of the protocol: (§2)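 MDA-MB-231 cells incubated for 2 h with test compound at 2, 4 or 8 μM, or with DMSO vehicle. Phospho-STAT3 and total STAT3 detected by western blot.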

Data set [13] relates to A549. In words: Induction of apoptosis in human A549 cells measured after 24 hrs by annexinV-FITC/propidium iodide staining based flow cytometry. It counts as functional, cell-based.
Data set [14] concerns A549. In words: Induction of apoptosis in human A549 cells assessed as late apoptotic cells at 1 uM measured after 24 hrs by annexinV-FITC/propidium iodide staining based flow cytometry (reference value: 3.70 %). The data set is classed as functional.
For data set [15], the system named is A549. The data set can be described thus: Potency index, ratio of BBI608 activity to test compound activity for induction of apoptosis in human A549 cells measured after 24 hrs by annexinV-FITC/propidium iodide staining based flow cytometry. The data set is classed as functional. A digest of the protocol:
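A549 cells given test compound or BBI608, each at 2 μM, for 24 h, then stained with Annexin V-FITC/propidium iodide for 15 min. Apoptosis rate by flow cytometry; the ratio compares rates at the same concentration.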

In data set [16] the test system is A549. In words: Induction of ROS generation in human A549 cells at 2 uM measured after 24 hrs by DCFH-DA probe based flow cytometry relative to BBI608. It counts as functional.
The test system of data set [17] is A549. In words: Induction of apoptosis in human A549 cells assessed as necrotic cells at 1 uM measured after 24 hrs by annexinV-FITC/propidium iodide staining based flow cytometry (reference value: 0.54 %). The data set is classed as functional.
In data set [18] the test system is MDA-MB-231. In words: Effect on total STAT3 level in human MDA-MB-231 cells at 2 to 8 uM measured after 2 hrs by Western blot analysis. The data set is classed as cell-based. The settings on record: mda-mb-231, 2 h. A digest of the protocol: as §2
The test system of data set [19] is A549. In words: Induction of apoptosis in human A549 cells assessed as live cells at 1 uM measured after 24 hrs by annexinV-FITC/propidium iodide staining based flow cytometry (reference value: 95.5 %). It counts as functional.
For data set [20], the system named is A549. The data set can be described thus: Induction of apoptosis in human A549 cells assessed as early apoptotic cells at 1 uM measured after 24 hrs by annexinV-FITC/propidium iodide staining based flow cytometry (reference value: 0.25 %). The data set is classed as functional.

Sequence of NAD(P)H dehydrogenase [quinone] 1 (Homo sapiens) (P15559 whole entry): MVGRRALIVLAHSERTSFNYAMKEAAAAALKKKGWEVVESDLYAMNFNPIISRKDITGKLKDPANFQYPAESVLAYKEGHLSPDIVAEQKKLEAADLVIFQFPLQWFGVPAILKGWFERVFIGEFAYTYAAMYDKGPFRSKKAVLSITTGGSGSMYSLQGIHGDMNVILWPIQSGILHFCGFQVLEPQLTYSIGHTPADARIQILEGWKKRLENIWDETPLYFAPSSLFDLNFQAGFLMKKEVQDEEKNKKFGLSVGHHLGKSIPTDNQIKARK
Sequence of Signal transducer and activator of transcription 3 (Homo sapiens) (P40763 whole entry): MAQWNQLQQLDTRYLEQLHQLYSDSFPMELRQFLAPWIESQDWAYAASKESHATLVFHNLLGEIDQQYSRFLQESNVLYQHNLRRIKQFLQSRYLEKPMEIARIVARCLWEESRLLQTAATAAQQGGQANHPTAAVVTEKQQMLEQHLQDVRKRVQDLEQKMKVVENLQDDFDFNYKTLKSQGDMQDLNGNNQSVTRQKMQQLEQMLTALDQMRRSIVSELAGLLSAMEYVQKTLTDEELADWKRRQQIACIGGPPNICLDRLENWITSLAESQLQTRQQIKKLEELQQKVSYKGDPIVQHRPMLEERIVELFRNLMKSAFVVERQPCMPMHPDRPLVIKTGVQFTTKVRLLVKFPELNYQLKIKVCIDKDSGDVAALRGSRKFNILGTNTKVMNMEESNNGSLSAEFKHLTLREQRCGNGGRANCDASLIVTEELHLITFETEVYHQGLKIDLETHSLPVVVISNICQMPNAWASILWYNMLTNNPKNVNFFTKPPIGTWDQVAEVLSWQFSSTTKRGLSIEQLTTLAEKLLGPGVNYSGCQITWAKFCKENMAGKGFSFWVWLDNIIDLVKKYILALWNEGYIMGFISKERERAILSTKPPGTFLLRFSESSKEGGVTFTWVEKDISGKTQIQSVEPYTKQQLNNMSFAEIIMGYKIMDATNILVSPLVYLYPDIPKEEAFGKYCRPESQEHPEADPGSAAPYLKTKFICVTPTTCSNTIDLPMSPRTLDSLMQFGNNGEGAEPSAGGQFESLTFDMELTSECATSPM

In the case of `CC(=O)c1cc2c(o1)C(=O)c1ccccc1C2=O` [NAPABUCASIN], the Activity is 23.5% in data set [1]; 4.98% in data set [5]; 0.16% in data set [7]; 94.4% in data set [8]; 0.45% in data set [9]; 170 µmol/min in data set [10]. Further, the half-maximal inhibitory concentration (IC50) in [2] was determined as 540 nM; in data set [3], 1290 nM; in data set [4], 140 nM; in data set [6], 6690 nM; in data set [11], 630 nM.

`Cc1nsc2c1C(=O)c1ccccc1C2=O`: the IC50 in [2] was 1110 nM; in data set [3], 1650 nM; in [4] it was 2670 nM; in [6], 1710 nM; in data set [11] it was 4090 nM. Also, the Activity in data set [10] was 68 µmol/min.

`CCc1nsc2c1C(=O)c1ncccc1C2=O`: the 50% inhibitory concentration (IC50) in data set [2] came to 170 nM; in data set [3] it was 1530 nM; in data set [4] it was 910 nM; in data set [6], 1380 nM; in data set [11], 360 nM. In addition, the Activity in [10] came out at 91.8 µmol/min.

With `COc1ccc(-c2nsc3c2C(=O)c2cccnc2C3=O)cc1`, the half-maximal inhibitory concentration (IC50) in [2] was found to be 1960 nM; in [3] it was 730 nM; in data set [4], 40000 nM; in data set [6], 2770 nM; in [11], 1820 nM. Moreover, the Activity in data set [10] worked out at 209 µmol/min.

Consider `Cc1nsc2c1C(=O)c1ncccc1C2=O`, for which the inhibition entry in data set [12] was “Dose-dependent effect”. Moreover, the Activity is 57.5% in data set [1]; “Dose-dependent effect” in [13]; 6.53% in data set [14]; 13.4% in data set [5]; 0.59% in data set [17]; “Non-Toxic” in [18]. The Activity in data set [19] stood at 92.7%; in data set [7] it was 0.33%; in data set [8] it was 84.8%; in data set [9], 1.49%; in data set [10], 219 µmol/min; in data set [20] it was 0.17%. Moreover, the Ratio in [15] is reported as 2.5; in [16], 3. In addition, the IC50 in data set [2] was 130 nM; in [3] it was 260 nM; in data set [4] it was 1520 nM; in data set [6], 3280 nM; in data set [11] it was 310 nM.

Consider `CCc1nsc2c1C(=O)c1cccnc1C2=O`, for which the IC50 in [2] came to 590 nM; in [3], 340 nM; in [4] it was 2060 nM; in data set [6] it was 1510 nM; in data set [11], 1110 nM. The Activity in data set [10] was 28.4 µmol/min.

As for `Cc1nsc2c1C(=O)c1c(O)cccc1C2=O`, the concentration for half-maximal inhibition (IC50) came out at 920 nM in [2]; 1670 nM in data set [3]; 1620 nM in [4]; 1960 nM in data set [6]; 920 nM in data set [11]. Moreover, the Activity in data set [10] was 122 µmol/min.

As for `COc1ccc(-c2nsc3c2C(=O)c2ccccc2C3=O)cc1`, the half-maximal inhibitory concentration (IC50) in data set [2] is 29300 nM; in [3] it was 35200 nM; in data set [4] it was 36800 nM; in data set [6], more than 40000 nM; in data set [11], 37500 nM. In addition, in data set [10], the Activity was determined as 7.29 µmol/min.

With `Cc1nsc2c1C(=O)c1cccc(O)c1C2=O`, the IC50 in data set [2] amounted to 1370 nM; in data set [3], 2670 nM; in [4], 1410 nM; in [6], 1360 nM; in data set [11], 1580 nM. Besides, the Activity in data set [10] is 122 µmol/min.

On to `CCc1nsc2c1C(=O)c1cccc(O)c1C2=O`, for which the IC50 in data set [2] was 3020 nM; in data set [3], 5810 nM; in [4], 3800 nM; in [6], 2830 nM; in [11] it was 3310 nM. In data set [10], the Activity came out at 112 µmol/min.

`O=C1c2cccnc2C(=O)c2c(-c3ccccc3)nsc21`: the 50% inhibitory concentration (IC50) in data set [2] was 170 nM; in data set [3], 660 nM; in [4], 2030 nM; in data set [6], 1350 nM; in data set [11], 460 nM. Further, the Activity in [10] came to 175 µmol/min.

`O=C1c2ncccc2C(=O)c2c(-c3ccccc3)nsc21`: the IC50 in data set [2] was found to be 880 nM; in data set [3], 400 nM; in data set [4], 1200 nM; in [6], 810 nM; in [11], 260 nM. For the same compound, the Activity in data set [10] was 174 µmol/min.

As for `O=C1c2ccccc2C(=O)c2c(-c3ccccc3)nsc21`, the IC50 in [2] is 17600 nM; in data set [3], 10300 nM; in [4] it was 18800 nM; in data set [6], 27500 nM; in data set [11] it was more than 40000 nM. The Activity in data set [10] was determined as 5.59 µmol/min.

As to `COc1ccc(-c2nsc3c2C(=O)c2cccc(O)c2C3=O)cc1`, the IC50 in data set [2] was 1510 nM; in data set [3] it was 1460 nM; in data set [4], 3880 nM; in data set [6], 4800 nM; in data set [11], 1410 nM. For the same compound, the Activity in data set [10] turned out to be 38.9 µmol/min.

As for `COc1ccc(-c2nsc3c2C(=O)c2cccc(OC)c2C3=O)cc1`, the IC50 in data set [2], in data set [3], in data set [4], in data set [6] and in data set [11] was more than 40000 nM throughout. For the same compound, in data set [10], the Activity worked out at 18 µmol/min.

Regarding `COc1ccc(-c2nsc3c2C(=O)c2c(OC)cccc2C3=O)cc1`, the Activity in [1] amounted to 7.19%; in data set [10], 8.75 µmol/min. Besides, the 50% inhibitory concentration (IC50) in data set [2], in [3], in data set [4], in [6] and in [11] was more than 40000 nM each time.

`Cc1nsc2c1C(=O)c1cccnc1C2=O`: the half-maximal inhibitory concentration (IC50) amounted to 880 nM in data set [2]; 230 nM in data set [3]; 3030 nM in [4]; 1690 nM in data set [6]; 640 nM in data set [11]. The Activity in data set [10] was 180 µmol/min.

Turning to `COc1cccc2c1C(=O)c1snc(-c3ccccc3)c1C2=O`, the IC50 in data set [2] is 24600 nM; in data set [3] it was 22000 nM; in data set [4], 28800 nM; in [6] it was more than 40000 nM; in data set [11], 12100 nM. Further, in data set [10], the Activity amounted to 14.6 µmol/min.

As for `CCc1nsc2c1C(=O)c1c(O)cccc1C2=O`, the half-inhibitory concentration (IC50) was found to be 3060 nM in data set [2]; 2720 nM in data set [3]; 1660 nM in data set [4]; 1380 nM in data set [6]; 710 nM in data set [11]. Also, the Activity in [10] was 97.2 µmol/min.

For the compound `CCc1nsc2c1C(=O)c1ccccc1C2=O`, the 50% inhibitory concentration (IC50) in data set [2] worked out at 1130 nM; in data set [3] it was 2590 nM; in data set [4], 2920 nM; in [6], 700 nM; in [11], 2340 nM. Further, the Activity in data set [10] stood at 122 µmol/min.
